From ChEMBL document CHEMBL5120742, “Multi-target weapons: diaryl-pyrazoline thiazolidinediones simultaneously targeting VEGFR-2 and HDAC cancer hallmarks” (RSC Med Chem, 2021) come the findings set out here.

The source made the active and inactive calls. The rule behind the calls is not given here.

The test system of one test is K562. The test can be described thus: Antiproliferative activity against human K562 cells assessed as reduction in cell viability after 48 hrs by MTT assay. In kind it is functional, cell-based. Conditions: K562, 48 h. An outline of the steps: (§1)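 MCF-7, K562, A549 and HT-29 lines were seeded in 96-well plates and kept overnight at 37 °C, 5% CO2, 95% humidity. They were then exposed to six concentrations (100 to 2.5) for 48 h. After PBS washes, MTT was added for 4 h at 37 °C and formazan was dissolved in DMSO. Absorbance was read at 570 nm. Survival is mean OD of treated wells over the negative control, and IC50 was derived from that.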

Test [1] concerns the target Vascular endothelial growth factor receptor 2 (Homo sapiens, UniProt P35968). Nature of the test: Inhibition of human VEGFR2 in HUVEC cells assessed as reduction in VEGFR2 phosphorylation incubated for 30 mins by anti-phospho VEGF Tyr 1175 antibody based assay. The format is cell-based. The essentials:
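HUVECs were seeded at 4000–5000 per well in DMEM with 10% FCS for 12 h, then held 24 h in serum. Compound (10 µM) was added with serum for 30 min at 37 °C. Cells were fixed in 4% formaldehyde and probed with anti-phospho-VEGFR Tyr1175 (1:1000), then an HRP secondary (1:5000). TMB signal was stopped with 2N H2SO4 and read at 450 nm. Percent inhibition is normalized to control.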

Another test relates to MCF7. Nature of the test: Antiproliferative activity against human MCF7 cells assessed as reduction in cell viability after 48 hrs by MTT assay. Conditions: MCF7, 48 h. In kind it is functional, cell-based. The essentials:
as §1

The test system of another test is A549. Nature of the test: Antiproliferative activity against human A549 cells assessed as reduction in cell viability after 48 hrs by MTT assay. Conditions: A549, 48 h. The format is functional, cell-based. An outline of the steps: as §1
Another test deals with HT-29. Nature of the test: Antiproliferative activity against human HT-29 cells assessed as reduction in cell viability after 48 hrs by MTT assay. Conditions: HT-29, 48 h. The format is functional, cell-based. The essentials: as §1
The species entered for another test is Gallus gallus. The test can be described thus: Inhibition of angiogenesis in chicken chorioallantoic membrane assessed as reduction in number of branching capillaries at 1 to 10 ug/ul after 12 days in presence of human VEGF by stereomicroscopic analysis. Conditions: Embryo, dose 1-10 µg/microl, time 12.0 day.

Sequence of Vascular endothelial growth factor receptor 2 (P35968 whole entry): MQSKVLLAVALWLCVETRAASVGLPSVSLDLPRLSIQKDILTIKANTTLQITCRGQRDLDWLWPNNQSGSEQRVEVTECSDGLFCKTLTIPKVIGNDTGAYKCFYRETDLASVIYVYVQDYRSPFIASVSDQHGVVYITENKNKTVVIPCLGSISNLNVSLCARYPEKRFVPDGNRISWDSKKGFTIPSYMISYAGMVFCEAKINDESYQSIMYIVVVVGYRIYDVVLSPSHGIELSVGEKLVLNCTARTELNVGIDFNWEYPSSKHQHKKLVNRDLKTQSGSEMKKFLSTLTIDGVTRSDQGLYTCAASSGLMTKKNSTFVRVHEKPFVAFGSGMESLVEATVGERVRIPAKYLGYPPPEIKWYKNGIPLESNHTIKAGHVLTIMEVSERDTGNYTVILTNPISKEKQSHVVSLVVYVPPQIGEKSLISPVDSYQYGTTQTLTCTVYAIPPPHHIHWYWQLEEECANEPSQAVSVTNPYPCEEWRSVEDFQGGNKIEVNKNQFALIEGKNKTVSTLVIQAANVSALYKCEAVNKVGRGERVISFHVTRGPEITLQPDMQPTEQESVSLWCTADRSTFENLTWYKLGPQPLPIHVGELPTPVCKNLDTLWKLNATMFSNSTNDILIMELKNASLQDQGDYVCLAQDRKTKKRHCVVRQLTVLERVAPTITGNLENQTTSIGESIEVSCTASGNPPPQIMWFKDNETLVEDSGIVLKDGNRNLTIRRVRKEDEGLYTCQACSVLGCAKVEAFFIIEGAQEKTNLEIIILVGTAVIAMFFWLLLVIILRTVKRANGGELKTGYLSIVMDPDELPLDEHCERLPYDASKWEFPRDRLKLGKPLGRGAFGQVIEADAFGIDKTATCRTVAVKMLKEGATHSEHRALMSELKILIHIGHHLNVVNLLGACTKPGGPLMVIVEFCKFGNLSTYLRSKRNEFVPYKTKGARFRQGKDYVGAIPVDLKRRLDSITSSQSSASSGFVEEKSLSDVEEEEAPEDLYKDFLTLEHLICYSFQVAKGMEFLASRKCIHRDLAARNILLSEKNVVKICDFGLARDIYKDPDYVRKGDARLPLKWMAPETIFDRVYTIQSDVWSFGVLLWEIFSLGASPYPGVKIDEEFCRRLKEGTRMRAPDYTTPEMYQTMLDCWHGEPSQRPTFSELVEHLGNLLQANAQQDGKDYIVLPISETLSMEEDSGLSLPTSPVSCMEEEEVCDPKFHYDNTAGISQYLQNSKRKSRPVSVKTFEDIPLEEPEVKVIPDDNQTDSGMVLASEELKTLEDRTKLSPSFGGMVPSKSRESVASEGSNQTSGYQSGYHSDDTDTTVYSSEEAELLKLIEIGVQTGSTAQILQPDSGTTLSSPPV

`O=C1NC(=O)/C(=C\c2ccc(OCC(=O)N3N=C(c4ccc(F)cc4)CC3c3ccco3)cc2)S1` (stereo unspecified): the IC50 is 46.3 µM in the test on K562; 5 µM in test [1]; 28.4 µM with MCF7; 19.5 µM in the test with A549; 18.8 µM in the test on HT-29. In addition, the inhibition entry in the test filed under Gallus gallus is “Active”.
